According to ChEMBL document CHEMBL3351505, “Ultrasound-assisted synthesis of novel 1,2,3-triazoles coupled diaryl sulfone moieties by the CuAAC reaction, and biological evaluation of them as antioxidant and antimicrobial agents” (Eur J Med Chem, 2014):
≈ marks a conversion by molar mass, not a printed value. Calls of active or inactive are those of the source. The rule behind the calls is not given here.

Columns and labels:
[1] = system: Staphylococcus aureus; experiment: Antibacterial activity against Staphylococcus aureus ATCC 29213 using 100 uL of test compound after 24 hrs by agar well diffusion method; type: functional
Outline: (§1)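 Agar well diffusion. Nutrient agar was spread with bacterial suspension at 1×10⁸ CFU/mL, and 10 mm wells were cut. Wells were loaded with compound solution made at 200 mg per 1 mL DMSO. Plates were incubated 24 h at 37 °C and inhibition zones were measured. DMSO served as the negative control.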

[2] = system: Bacillus subtilis; experiment: Antibacterial activity against Bacillus subtilis ATCC 6633 using 100 uL of test compound after 24 hrs by agar well diffusion method; type: functional; outline: as §1
[3] = system: Priestia megaterium; experiment: Antibacterial activity against Bacillus megaterium ATCC 9885 using 100 uL of test compound after 24 hrs by agar well diffusion method; type: functional; outline: as §1
[4] = system: Micrococcus luteus; experiment: Antibacterial activity against Sarcina lutea using 100 uL of test compound after 24 hrs by agar well diffusion method; type: functional; outline: as §1
[5] = system: Klebsiella pneumoniae; experiment: Antibacterial activity against Klebsiella pneumoniae ATCC 13883 using 100 uL of test compound after 24 hrs by agar well diffusion method; type: functional; outline: as §1
[6] = system: Pseudomonas aeruginosa; experiment: Antibacterial activity against Pseudomonas aeruginosa ATCC 27953 using 100 uL of test compound after 24 hrs by agar well diffusion method; type: functional; outline: as §1
[7] = system: Escherichia coli; experiment: Antibacterial activity against Escherichia coli ATCC 25922 using 100 uL of test compound after 24 hrs by agar well diffusion method; type: functional; outline: as §1
[8] = system: Candida albicans; experiment: Antifungal activity against Candida albicans NRRL Y-477 using 100 uL of test compound after 48 hrs by agar well diffusion method; type: functional
Outline: as §1, with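 “Sabouraud dextrose” for “Nutrient”, “yeast or fungal” for “bacterial”, “1×10⁶” for “1×10⁸”, “48” for “24”, “28” for “37”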

[9] = system: Saccharomyces cerevisiae; experiment: Antifungal activity against Saccharomyces cerevisiae using 100 uL of test compound after 48 hrs by agar well diffusion method; type: functional
Outline: as §1, with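 “Sabouraud dextrose” for “Nutrient”, “yeast or fungal” for “bacterial”, “1×10⁶” for “1×10⁸”, “48” for “24”, “28” for “37”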

[10] = system: Aspergillus niger; experiment: Antifungal activity against Aspergillus niger using 100 uL of test compound after 48 hrs by agar well diffusion method; type: functional
Outline: as §1, with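 “Sabouraud dextrose” for “Nutrient”, “yeast or fungal” for “bacterial”, “1×10⁶” for “1×10⁸”, “48” for “24”, “28” for “37”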

[11] = system: Staphylococcus aureus; experiment: Antibacterial activity against Staphylococcus aureus ATCC 29213 after 24 hrs by two fold serial dilution method; type: functional
[12] = system: Bacillus subtilis; experiment: Antibacterial activity against Bacillus subtilis ATCC 6633 after 24 hrs by two fold serial dilution method; type: functional
[13] = system: Priestia megaterium; experiment: Antibacterial activity against Bacillus megaterium ATCC 9885 after 24 hrs by two fold serial dilution method; type: functional
[14] = system: Micrococcus luteus; experiment: Antibacterial activity against Sarcina lutea after 24 hrs by two fold serial dilution method; type: functional
[15] = system: Klebsiella pneumoniae; experiment: Antibacterial activity against Klebsiella pneumoniae ATCC 13883 after 24 hrs by two fold serial dilution method; type: functional; conditions: ATCC 13883, 24 h
[16] = system: Pseudomonas aeruginosa; experiment: Antibacterial activity against Pseudomonas aeruginosa ATCC 27953 after 24 hrs by two fold serial dilution method; type: functional
[17] = system: Escherichia coli; experiment: Antibacterial activity against Escherichia coli ATCC 25922 after 24 hrs by two fold serial dilution method; type: functional; conditions: ATCC 25922, 24 h
[18] = system: Candida albicans; experiment: Antifungal activity against Candida albicans NRRL Y-477 after 48 hrs by two fold serial dilution method; type: functional
Outline: (§2)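 Two-fold serial broth dilution in a suitable broth, run only on compounds giving inhibition zones of at least 16 mm. Final concentrations were […]. Each 5 mL received 0.1 mL inoculum and was incubated 48 h at 28 °C. MIC was the lowest concentration without growth.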

[19] = system: Saccharomyces cerevisiae; experiment: Antifungal activity against Saccharomyces cerevisiae after 48 hrs by two fold serial dilution method; type: functional; outline: as §2
[20] = system: Aspergillus niger; experiment: Antifungal activity against Aspergillus niger after 48 hrs by two fold serial dilution method; type: functional; outline: as §2
[21] = Antioxidant activity assessed as DPPH free radical scavenging activity by spectrophotometric assay; type: physicochemical
Outline: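 Sample solutions at several concentrations were added to 0.004% DPPH in methanol and incubated 60 min in the dark. Absorbance was read at 517 nm against a blank. Inhibition % = (A_blank − A_sample)/A_blank × 100, where the control contained all reagents except the test compound.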

Row | MIC ([11]; ATCC 29213, 24 h) [µg/mL] | MIC ([12]; ATCC 6633, 24 h) [µg/mL] | MIC [14] [µg/mL] | MIC [15] [µg/mL] | MIC [16] [µg/mL] | MIC [17] [µg/mL] | MIC ([18]; NRRL Y-477, 48 h) [µg/mL] | MIC [19] | MIC [20] [µg/mL] | IC50 [21] [µg/mL] | Compound | diameter of the inhibition zone (DIZ) [1] [mm] | diameter of the inhibition zone (DIZ) [2] [mm] | diameter of the inhibition zone (DIZ) [3] [mm] | diameter of the inhibition zone (DIZ) [4] [mm] | diameter of the inhibition zone (DIZ) [5] [mm] | diameter of the inhibition zone (DIZ) [6] [mm] | diameter of the inhibition zone (DIZ) [7] [mm] | diameter of the inhibition zone (DIZ) [8] | diameter of the inhibition zone (DIZ) [9] [mm] | diameter of the inhibition zone (DIZ) [10] [mm] | other results
1 | 200 (≈ 477 µM) | 200 (≈ 477 µM) | 200 (≈ 477 µM) | 200 (≈ 477 µM) | 200 (≈ 477 µM) | 200 (≈ 477 µM) | 200 (≈ 477 µM) | 200 µg/mL (≈ 477 µM) | 50 (≈ 119 µM) | 200 (≈ 477 µM) | O=S(=O)(c1ccccc1)c1ccc(C(O)Cc2cn(Cc3ccccc3)nn2)cc1 (stereo not given) | 19 | 17 | 14 | 20 | 23 | 20 | 19 | 19 mm | 17 | 30 | MIC [13]: inactive
2 | – | – | 200 (≈ 339 µM) | 200 (≈ 339 µM) | 200 (≈ 339 µM) | 200 (≈ 339 µM) | 200 (≈ 339 µM) | 200 µg/mL (≈ 339 µM) | 50 (≈ 84.6 µM) | 500 (≈ 846 µM) | O=S(=O)(c1ccccc1)c1ccc(C(Cc2cn(Cc3ccccc3)nn2)OCc2cn(Cc3ccccc3)nn2)cc1 (stereo not given) | 14 | 15 | 14 | 17 | 17 | 18 | 19 | 18 mm | 18 | 30 | MIC [11]: inactive; MIC [12]: inactive; MIC [13]: inactive

The remaining lines, values behind:

Row | Compound | MIC ([11]; ATCC 29213, 24 h) [µg/mL] | MIC ([12]; ATCC 6633, 24 h) [µg/mL] | MIC [14] [µg/mL] | MIC [15] [µg/mL] | MIC [16] [µg/mL] | MIC [17] [µg/mL] | MIC ([18]; NRRL Y-477, 48 h) [µg/mL] | MIC [19] | MIC [20] [µg/mL] | IC50 [21] [µg/mL] | diameter of the inhibition zone (DIZ) [1] [mm] | diameter of the inhibition zone (DIZ) [2] [mm] | diameter of the inhibition zone (DIZ) [3] [mm] | diameter of the inhibition zone (DIZ) [4] [mm] | diameter of the inhibition zone (DIZ) [5] [mm] | diameter of the inhibition zone (DIZ) [6] [mm] | diameter of the inhibition zone (DIZ) [7] [mm] | diameter of the inhibition zone (DIZ) [8] | diameter of the inhibition zone (DIZ) [9] [mm] | diameter of the inhibition zone (DIZ) [10] [mm] | other results
3 | O=C(Cn1cc(COC(Cc2cn(CC(=O)c3ccccc3)nn2)c2ccc(S(=O)(=O)c3ccccc3)cc2)nn1)c1ccccc1 (stereo not given) | 100 (≈ 155 µM) | 200 (≈ 309 µM) | 100 (≈ 155 µM) | 100 (≈ 155 µM) | 100 (≈ 155 µM) | 200 (≈ 309 µM) | 200 (≈ 309 µM) | 200 µg/mL (≈ 309 µM) | 200 (≈ 309 µM) | 175 (≈ 271 µM) | 24 | 17 | 20 | 24 | 15 | 23 | 20 | 23 mm | 22 | 20 | MIC ([13]; ATCC 9885, 24 h): 200 µg/mL (≈ 309 µM)
4 | CC(Cc1cn(CC(=O)c2ccc(F)cc2)nn1)(OCc1cn(CC(=O)c2ccc(F)cc2)nn1)c1ccc(S(=O)(=O)c2ccccc2)cc1 (stereo not given) | 100 (≈ 144 µM) | – | 50 (≈ 71.8 µM) | 100 (≈ 144 µM) | 100 (≈ 144 µM) | 100 (≈ 144 µM) | – | inactive | 25 (≈ 35.9 µM) | 150 (≈ 215 µM) | 27 | 15 | 17 | 26 | 26 | 27 | 25 | inactive | 15 | 34 | MIC [12]: inactive; MIC ([13]; ATCC 9885, 24 h): 200 µg/mL (≈ 287 µM); MIC [18]: inactive
5 | CC(O)(Cc1cn(Cc2ccccc2)nn1)c1ccc(S(=O)(=O)c2ccccc2)cc1 (stereo not given) | 200 (≈ 461 µM) | 200 (≈ 461 µM) | 200 (≈ 461 µM) | 100 (≈ 231 µM) | 200 (≈ 461 µM) | 200 (≈ 461 µM) | 200 (≈ 461 µM) | 200 µg/mL (≈ 461 µM) | 25 (≈ 57.7 µM) | 600 (≈ 1380 µM) | 22 | 16 | 17 | 23 | 24 | 23 | 22 | 19 mm | 16 | 32 | MIC ([13]; ATCC 9885, 24 h): 200 µg/mL (≈ 461 µM)
